Results published in PubChem BioAssay.
Active and inactive are the calls of the source.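 The calls were made as follows: active = mean duplicate activation above the buffer control mean plus 5 SD of those controls; inactive = the rest.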

biological target: Potassium voltage-gated channel subfamily E member 1 (Homo sapiens) + Potassium voltage-gated channel subfamily KQT member 1 (Homo sapiens) (UniProt P15382+P51787); experiment: KCNQ1-E1 channel activation – thallium flux, CHO-K1 KCNQ1/E1 cells, selectivity assay for KCNQ1 potentiator project, confirmation (AID 493186); conditions: FluxOR thallium flux, at 10 µM
Sequence (P51787 whole entry, looked up): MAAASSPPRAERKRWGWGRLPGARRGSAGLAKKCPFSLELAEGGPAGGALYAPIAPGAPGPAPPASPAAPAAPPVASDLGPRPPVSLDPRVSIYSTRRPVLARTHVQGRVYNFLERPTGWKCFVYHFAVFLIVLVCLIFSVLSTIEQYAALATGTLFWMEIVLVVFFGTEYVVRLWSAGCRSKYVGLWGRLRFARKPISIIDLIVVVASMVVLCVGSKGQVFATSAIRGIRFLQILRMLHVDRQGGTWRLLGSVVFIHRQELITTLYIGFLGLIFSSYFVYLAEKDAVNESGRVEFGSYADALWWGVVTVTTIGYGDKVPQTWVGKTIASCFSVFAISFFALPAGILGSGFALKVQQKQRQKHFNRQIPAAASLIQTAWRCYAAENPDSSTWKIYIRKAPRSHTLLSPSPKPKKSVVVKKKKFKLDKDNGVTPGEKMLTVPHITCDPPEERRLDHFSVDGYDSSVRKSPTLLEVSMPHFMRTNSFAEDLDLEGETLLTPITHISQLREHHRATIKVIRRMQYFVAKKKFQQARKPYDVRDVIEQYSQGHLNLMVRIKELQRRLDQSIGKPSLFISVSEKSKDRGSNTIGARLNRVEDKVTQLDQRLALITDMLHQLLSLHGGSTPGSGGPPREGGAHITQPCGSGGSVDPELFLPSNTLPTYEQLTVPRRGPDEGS
How it was run: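 Assay system: CHO-K1 cells with KCNQ1/E1 | Dosing: Single compound concentration per well | Incubation: Dye 90 min, compound 20 min, room temperature | Measured by: FluxOR Tl+ flux fluorescence, kinetic read | Controls: Buffer low control, R-L3 high control | Replicates: Duplicate wells per compound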

outcome, inactive:
CCOC(=O)C(C(=O)OCC)C(C(=O)OCC)N1CCOCC1 (stereo not drawn), CCOC(=O)N1CCN(C(=S)NC(=O)c2ccc(F)c(F)c2)CC1, COC(=O)c1sc(NC(=S)NC(=O)c2cccc(C)c2)nc1C, COc1ccc(OCCCC(=O)NNC(=O)CCN2CCN(c3ccccc3)CC2)cc1, S=c1[nH]nc(-c2cccs2)n1/N=C/c1cn(-c2ccccc2)nc1-c1ccccc1, COc1ccc(NC(=S)NCCC(c2ccccc2)c2ccccc2)c(OC)c1, CCOC(=O)c1[nH]c2cc(OC)c(OC)cc2c1NC(=O)CN(C)C1CCCCC1, Cc1ccc(C)c(N/C(N)=N/c2nc(C)cc(C)n2)c1, S=C(N/N=C/c1cccc2ccccc12)Nc1cccc(Cl)c1, CC(=O)Nc1ccc(NC(=O)CSC2=NS(=O)(=O)c3cc(Cl)ccc3N2)cc1, COc1ccc(-c2nnc(NC(=O)c3ccc(S(=O)(=O)N4CCCc5ccccc54)cc3)o2)cc1, COc1cc(OC)c(-n2cc(-c3ccc(Cl)cc3)[nH]c2=O)cc1Cl, CCn1c(SCC(=O)Nc2ccccc2F)nnc1-c1cnccn1, Cc1ccc(CNc2nc3c([nH]2)c(=O)n(C)c(=O)n3C)cc1, NS(=O)(=O)c1ccc(Sc2ccc3c(c2)CCC3)nc1, COc1nccnc1NS(=O)(=O)c1ccc(NC(=S)NC(=O)c2ccccc2F)cc1, Cc1ccc(C(=O)CSc2nnc3c4ccccc4nc(C(C)(C)C)n23)cc1, CC(C)CNC(=S)NC(=O)c1ccc([N+](=O)[O-])cc1, O=C1C(=O)N(CCCc2ccccc2)c2ccccc21, O=C(Nc1cccnc1)NC1CCCCC1, O=C(N/N=C/c1ccc(-c2ccccc2)o1)c1ccccc1O, O=C(Nc1ccccc1Br)c1ccccc1-c1ccccc1, O=C(NC(=S)Nc1ccccc1N1CCOCC1)c1ccc(-c2cc(Cl)ccc2Cl)o1
